Assay results as given in PubChem BioAssay.
Calls of active or inactive are those of the source. Unless noted, no stated cut-off is given here; in the data, active means inhibition above about 30%; inactive means the rest.

Legend:
[1] = Her2 expression decrease, cell viability multiplex – SKBR3 breast tumor cells, AlphaScreen, ATP viability, primary screen (AID 461;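 active means Her2 level under about 52% in both replicate screens, with viability over 70% of control, limit read from the data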;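 on Her2 level: lower value means less Her2 protein in the cells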;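 on viability: percent of carrier control wells set as 100% viability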); conditions: SKBR3 Her2 protein level, 18-24 h, measured here: SKBR3 viability, ATP luminescence, at 10 µM
[2] = molecular target: Receptor tyrosine-protein kinase erbB-2 (Homo sapiens) (UniProt P04626); assay: as above; conditions: 18-24 h, at 10 µM, stronger effect = lower value
Receptor tyrosine-protein kinase erbB-2 (Homo sapiens), sequence (P04626 whole entry, looked up): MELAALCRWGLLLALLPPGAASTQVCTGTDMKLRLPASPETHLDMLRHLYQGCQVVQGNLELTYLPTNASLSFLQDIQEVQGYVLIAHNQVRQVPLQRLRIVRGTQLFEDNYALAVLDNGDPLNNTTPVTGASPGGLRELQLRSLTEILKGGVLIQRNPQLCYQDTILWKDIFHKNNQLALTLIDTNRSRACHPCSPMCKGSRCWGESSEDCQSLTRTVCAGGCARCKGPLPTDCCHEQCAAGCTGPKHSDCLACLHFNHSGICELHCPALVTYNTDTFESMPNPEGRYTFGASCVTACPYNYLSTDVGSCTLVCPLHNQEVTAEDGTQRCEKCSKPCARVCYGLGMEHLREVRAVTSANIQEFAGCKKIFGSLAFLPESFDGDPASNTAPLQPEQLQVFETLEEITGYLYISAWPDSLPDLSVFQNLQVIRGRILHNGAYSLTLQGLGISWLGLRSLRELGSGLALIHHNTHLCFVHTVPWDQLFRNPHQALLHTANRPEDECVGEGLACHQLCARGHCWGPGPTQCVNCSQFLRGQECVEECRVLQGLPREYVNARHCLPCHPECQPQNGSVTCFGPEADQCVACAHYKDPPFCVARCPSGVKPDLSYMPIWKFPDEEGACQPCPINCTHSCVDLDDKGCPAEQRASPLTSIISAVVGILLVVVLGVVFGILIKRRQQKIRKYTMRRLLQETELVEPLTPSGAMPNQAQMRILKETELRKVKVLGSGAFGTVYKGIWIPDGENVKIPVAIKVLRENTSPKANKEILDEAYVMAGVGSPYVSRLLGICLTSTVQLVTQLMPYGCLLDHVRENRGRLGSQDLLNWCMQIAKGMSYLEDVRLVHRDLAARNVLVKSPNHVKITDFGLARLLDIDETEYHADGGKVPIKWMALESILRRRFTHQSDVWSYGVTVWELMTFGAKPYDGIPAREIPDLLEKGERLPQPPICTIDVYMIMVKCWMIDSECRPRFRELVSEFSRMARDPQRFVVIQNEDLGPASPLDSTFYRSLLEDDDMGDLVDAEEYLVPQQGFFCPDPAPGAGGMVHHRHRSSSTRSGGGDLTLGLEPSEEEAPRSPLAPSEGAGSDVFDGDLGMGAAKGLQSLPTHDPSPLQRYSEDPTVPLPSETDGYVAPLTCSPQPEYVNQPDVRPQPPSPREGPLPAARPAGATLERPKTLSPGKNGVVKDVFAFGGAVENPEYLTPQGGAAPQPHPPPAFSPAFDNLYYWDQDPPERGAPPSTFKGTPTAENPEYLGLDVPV

[3] = reduced viability of SK-BR-3 breast cancer cells – cell-based, 24 h, human, pilot screen (AID 572;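 active means viability at or below 10% of carrier control in both of two separate runs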;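 further: compound exposure lasted between 18 and 24 h rather than exactly 24 h; 100% = carrier-treated control wells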); conditions: SK-BR-3 viability, CellTiter-Glo luminescence, at 10 µM, stronger effect = lower value
[4] = HUVEC growth inhibition – cell-based, human, primary screen (AID 575;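 active means viability at or below 30% in both replicate assays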;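 further: 100% = median of untreated cell wells with 0.1% DMSO on each plate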); conditions: HUVEC proliferation, CellTiter-Glo luminescence, 72 h; at 10 µM; stronger effect = lower value
In short: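 Test system: HUVEC primary cells. Quantity: 1250 endothelial cells in each well. Dosing: single-point 10 µM, DMSO 0.1% final. Incubation: 72 h treatment at 37 °C. Measured by: CTG luminescence. Control set: DMSO cell controls and MePR drug controls. Plate: collagen-coated 384-well format.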

[5] = H69AR cell proliferation blockers – human, duplicate replicates, primary screen (AID 580;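 active means viability at or under a set limit in both replicates, limit being median viability minus 3 SD, cut at about 48% in these data, passing the limit was not always enough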;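 further: 100% = mean luminescence of untreated wells and 0% = no signal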); conditions: H69AR lung tumor cells viability, ATP luminescence, 72 h; at 10 µM; stronger effect = lower value
[6] = MRP1 drug-resistance reversers in H69AR cells – cell-based, doxorubicin co-treatment, pilot screen (AID 601;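 active means viability loss from added drug above about 55%, and viability with drug at most 40%, in both replicates, limit read from the data, passing the limit was not always enough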); conditions: CellTiter-Glo, 72 h, at 10 µM; for differential viability (reversal): stronger effect = higher value
[7] = yeast transport mutant growth inhibition pilot in 384-well plates, post-Golgi transport modulator project (AID 636; in the data active means inhibition above about 31%); conditions: absorbance 615 nm, about 18 h, stronger effect = higher value
[8] = growth suppression of yeast trafficking mutant, preliminary HTS, modulators of trafficking downstream of Golgi apparatus project, 1536-format plate, OD 615 nm (AID 637); conditions: yeast transport mutant growth, absorbance 615 nm, 18 h; stronger effect = higher value
[9] = H69AR cells + 2 uM doxorubicin, measured here: viability with 2 uM doxorubicin, stronger effect = lower value
[10] = H69AR cells, compound alone cytotoxicity

SMILES	viability [1] [%]	Her2 level [2]	viability [3]	viability [4]	viability [5]	differential viability (reversal) ([6]; H69AR cells + 2 uM doxorubicin)	viability [6, 9] [%]	viability [6, 10] [%]	inhibition [7]	inhibition [8]
CCOc1ccc(C2CC(c3cccc(C)c3)n3ncnc3N2)cc1 (stereo not given)	101	100% (inactive)	101% (inactive)	94% (inactive)	111% (inactive)	18% (inactive)	93.1	111	1.41% (inactive)	-3% (inactive)
CC(C)(C)C1=C[C@@H](CO)C[C@@H](CO)C1	86	87% (inactive)	86% (inactive)	94.2% (inactive)	87.3% (inactive)	-0.585% (inactive)	87.9	87.3	-4.13% (inactive)	-5.08% (inactive)
COc1ccc(C)cc1NC(=O)c1nc2nc(C)cc(C)n2n1	86	76% (inactive)	86% (inactive)	73% (inactive)	85.1% (inactive)	-1.54% (inactive)	86.6	85.1	-6.13% (inactive)	-1.11% (inactive)
COC(=O)C(CC(C)C)NC(=O)CSc1nc(-c2ccccc2)c(C#N)c(=O)[nH]1 (stereo not given)	110	90% (inactive)	110% (inactive)	107% (inactive)	108% (inactive)	7.26% (inactive)	100	108	-3.12% (inactive)	4.1% (inactive)
CC1Oc2ccccc2N(CC(=O)N(Cc2ccccc2)Cc2ccccn2)C1=O (stereo not given)	108	100% (inactive)	108% (inactive)	110% (inactive)	88.6% (inactive)	-1.47% (inactive)	90.1	88.6	-5.54% (inactive)	-10% (inactive)
Cn1c(=O)c2c(ncn2CC(O)CNc2ccc(Cl)cc2)n(C)c1=O (stereo not given)	91	103% (inactive)	91% (inactive)	79.6% (inactive)	89.9% (inactive)	0.365% (inactive)	89.5	89.9	-0.53% (inactive)	-5.71% (inactive)
COc1ccccc1C(=O)N1CCNC(=O)C1CC(=O)Nc1ccc(Cl)cc1 (stereo not given)	97.5	89.5% (inactive)	97.5% (inactive)	99.6% (inactive)	95.5% (inactive)	-2.83% (inactive)	98.3	95.5	1.71% (inactive)	-2.74% (inactive)
O=C(c1cc2cc(Cl)cc(Cl)c2oc1=O)N1CCOCC1	76	82.5% (inactive)	76% (inactive)	96% (inactive)	88.4% (inactive)	0.725% (inactive)	87.7	88.4	-6.35% (inactive)	3.44% (inactive)
O=C(NC1CCCC1)c1c[nH]c2ccc(F)cc2c1=O	97.5	90.5% (inactive)	97.5% (inactive)	92.6% (inactive)	92% (inactive)	9.81% (inactive)	82.1	92	-5.41% (inactive)	-3.67% (inactive)
CCOc1ccccc1C(=O)NCCC(=O)O	95	112% (inactive)	95% (inactive)	111% (inactive)	96.4% (inactive)	1.32% (inactive)	95.1	96.4	-0.66% (inactive)	11.3% (inactive)
COCCn1c(CN2CCN(c3cccc(Cl)c3)CC2)nc2c1c(=O)n(C)c(=O)n2C	85	85% (inactive)	85% (inactive)	64.7% (inactive)	72.9% (inactive)	17.6% (inactive)	55.4	72.9	-5.87% (inactive)	1.83% (inactive)
Cc1ccc(C)c(OCC(O)CN2C(C)CCCC2C)c1 (stereo not given)	70	98% (inactive)	70% (inactive)	96.2% (inactive)	83.8% (inactive)	0.415% (inactive)	83.4	83.8	-0.53% (inactive)	-0.95% (inactive)
Cc1ccc(SCCNS(=O)(=O)c2ccc(F)cc2)cc1	85	112% (inactive)	85% (inactive)	78.8% (inactive)	105% (inactive)	13.5% (inactive)	91.1	105	-6.8% (inactive)	-2.42% (inactive)
CCSc1nnc(NC(=O)c2csc(C)c2)s1	95	83.5% (inactive)	95% (inactive)	81.2% (inactive)	87.7% (inactive)	-7.62% (inactive)	95.3	87.7	-2.27% (inactive)	-5.41% (inactive)
CCN(CCNC(=O)C1CCN(S(=O)(=O)CC)CC1)c1ccccc1	124	92.5% (inactive)	124% (inactive)	112% (inactive)	95.7% (inactive)	6.31% (inactive)	89.4	95.7	-7.84% (inactive)	-8.33% (inactive)
CCN(CC)c1ccc(NC(=O)c2[nH]c(C)c(C(C)=O)c2C)c(C)c1	92.5	91% (inactive)	92.5% (inactive)	93.1% (inactive)	74.8% (inactive)	-1.04% (inactive)	75.9	74.8	-0.39% (inactive)	-8.06% (inactive)
CC1=C(C)[N+](=O)C2CCCCC2N1[O-] (stereo not given)	89	112% (inactive)	89% (inactive)	104% (inactive)	94.4% (inactive)	9.79% (inactive)	84.6	94.4	-5.97% (inactive)	-9.34% (inactive)
COc1ccc(C(=O)N2CCN(S(=O)(=O)c3cc(Cl)ccc3OC)CC2)cc1	108	100% (inactive)	108% (inactive)	95.6% (inactive)	103% (inactive)	1.29% (inactive)	102	103	-2.37% (inactive)	8.33% (inactive)
Cc1csc(NC(=O)CSc2nsc(SCC(=O)Nc3nc(C)cs3)c2C#N)n1	94.5	69% (inactive)	94.5% (inactive)	58.7% (inactive)	6.57% (active)	-1.3% (inactive)	7.88	6.57	-6.67% (inactive)	-1.43% (inactive)
COC(=O)CCN1CCC(C(N)=O)CC1	100	113% (inactive)	100% (inactive)	102% (inactive)	100% (inactive)	15% (inactive)	85.1	100	-6.8% (inactive)	2.46% (inactive)
COc1ccc(C2C(C(=O)c3sc(C)nc3C)=C(O)C(=O)N2CCN2CCOCC2)cc1 (stereo not given)	99	92.5% (inactive)	99% (inactive)	111% (inactive)	102% (inactive)	5.41% (inactive)	96.3	102	0% (inactive)	-4.19% (inactive)
CCC(C)c1ccc(NC(=O)c2cccnc2)cc1 (stereo not given)	93	106% (inactive)	93% (inactive)	81.6% (inactive)	92.5% (inactive)	5.06% (inactive)	87.4	92.5	-0.54% (inactive)	-1.64% (inactive)
FC(F)(F)c1cc(-c2ccco2)nc(N2CCOCC2)n1	86	80.5% (inactive)	86% (inactive)	69.1% (inactive)	92.4% (inactive)	18.6% (inactive)	73.8	92.4	-6.93% (inactive)	7.21% (inactive)
CNC(=O)CSc1nnc(-c2cccc(S(=O)(=O)N3CCOCC3)c2)n1-c1ccc(F)cc1	78.5	95% (inactive)	78.5% (inactive)	99.9% (inactive)	93.2% (inactive)	-5.28% (inactive)	98.5	93.2	0% (inactive)	-2.5% (inactive)
COc1cccc(NC(=O)N2CCN(c3cccc(C)c3C)CC2)c1	102	72.5% (inactive)	102% (inactive)	68.5% (inactive)	82.8% (inactive)	-4.58% (inactive)	87.4	82.8	1.82% (inactive)	-3% (inactive)
CCC(=O)N(Cc1cc2c(C)ccc(C)c2[nH]c1=O)C1CCCCC1	86	71.5% (inactive)	86% (inactive)	79.2% (inactive)	85.9% (inactive)	-0.72% (inactive)	86.6	85.9	-6.71% (inactive)	0.32% (inactive)
COC(=O)c1cccc(Oc2nc3c(c(=O)n(C)c(=O)n3C)n2C(C)C)c1	80.5	84% (inactive)	80.5% (inactive)	79.6% (inactive)	79.6% (inactive)	-20.9% (inactive)	101	79.6	-2.93% (inactive)	2% (inactive)
COC(=O)c1cnc2c(C(F)(F)F)cccc2c1OC	104	106% (inactive)	104% (inactive)	97.6% (inactive)	98.4% (inactive)	11.6% (inactive)	86.8	98.4	-5.33% (inactive)	-1.31% (inactive)
CCN(CC)CCOc1cccc(C(C)C)c1	90.5	95.5% (inactive)	90.5% (inactive)	92.6% (inactive)	109% (inactive)	17.4% (inactive)	91.8	109	3.25% (inactive)	-1.64% (inactive)
